Measured values: ChEMBL document CHEMBL1240314, “Small-molecule inhibitor of p53 binding to mitochondria protects mice from gamma radiation” (2006)
Active and inactive are the calls of the source. The rule behind the calls is not given here.

Assays:
HeLa = assay: Antiapoptotic activity against staurosporine-induced cell death in human HeLa cells assessed as cell survival at 10 uM after 24 hrs by methylene blue assay; type: functional, cell-based
[1] = biological target: Cellular tumor antigen p53 (Homo sapiens) (UniProt P04637); assay: Inhibition of p53-mediated apoptosis in human Saos-2 cells harboring p53 expressing lentiviral vector assessed as cell survival at 10 uM after 48 hrs by methylene blue assay; type: cell-based
Procedure, shortened: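 Saos-2 cells infected with p53-expressing lentivirus; 10 µM test agent added 5 h after infection. Survival assessed 48 h after infection by methylene blue (0.5%) staining of attached cells and optical density read-out. Means ± s.d., n = 3.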

MCF7 [2] = assay: Induction of Puma gene expression in human MCF7 cells; type: functional, cell-based
Procedure, shortened: (§1)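 Northern blot: 10 mg RNA (so in the source) isolated 18 h after UV (8.5 J m–2) or doxorubicin (125 mg ml–1 as printed) from MCF7 or U2OS cells and p53-knockdown (lentiviral shRNA) counterparts; hybridized with 32P-labeled full-length cDNA probes for Bax, Noxa, Puma; 18S rRNA loading control.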

[3] = biological target: Cellular tumor antigen p53 (Homo sapiens) (UniProt P04637); assay: Effect on UV-induced activation of p53 in human ConA cells assessed as beta-galactosidase activity by X-gal staining; type: cell-based
Procedure, shortened: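 ConA cells carrying a lacZ reporter under a p53-responsive promoter; UV 35 J m–2; β-galactosidase visualized by X-gal staining 24 h after treatment.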

WI-38 = assay: Antiapoptotic activity against TNF-alpha induced apoptosis in human WI38 cells assessed as cell survival at 0.1 uM to 10 uM after 24 hrs by methylene blue assay in presence of 0.5 ug/ml cycloheximidine; type: functional, cell-based
H1299 = assay: Inhibition of TNFalpha induced NF-kappaB activation in human H1299 cells; type: cell-based
[4] = biological target: Cellular tumor antigen p53 (Homo sapiens) (UniProt P04637); assay: Inhibition of p53-mediated transactivation of p21 in gamma-stimulated human BJ cells at 10 uM after 6 hrs; type: cell-based
NCI-H1299 = assay: Antiapoptotic activity against staurosporine-induced cell death in human H1299 cells assessed as cell survival at 10 uM after 24 hrs by methylene blue assay; type: functional, cell-based
[5] = biological target: Cellular tumor antigen p53 (Homo sapiens) (UniProt P04637); assay: Inhibition of p53-dependent transcription of noxa in human MCF7 cells; type: cell-based
Procedure, shortened: (§2)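 Northern analysis of MCF7 cells, p53 wild-type and shRNA p53-knockdown. Induction by UV 8.5 J m–2 or Dox […]. RNA isolated 18 h after treatment; 10 µg hybridised with 32P-labelled full-length cDNA probes for Bax, Noxa or Puma. 18S rRNA used as loading control.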

Mus musculus [6] = assay: Protection against 8 Gy gamma radiation-induced death in mouse assessed as increase in survival at 40 mg/kg, ip; type: functional; conditions: route intraperitoneal
Procedure, shortened: (§3)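 Male C57Bl/6J mice, 8–10 weeks old, given a single 40 mg kg–1 intraperitoneal dose 30 min before total-body gamma irradiation (137Cs, 4 Gy min–1) at 8 or 9 Gy. Survival followed. Ten mice per subgroup; three independent repeats.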

MCF7 [7] = assay: Induction of Bax gene expression in human MCF7 cells; type: functional, cell-based; procedure, shortened: as §1
MCF7 [8] = assay: Induction of Noxa gene expression in human MCF7 cells; type: functional, cell-based; procedure, shortened: as §1
Thymocyte [9] = assay: Induction of p21 mRNA expression in gamma-stimulated mouse thymocytes
Thymocyte [10] = assay: Antiapoptotic activity against dexamethasone-induced apoptosis in mouse thymocyte at 10 uM; type: functional, cell-based
Procedure, shortened: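 Primary thymocytes from 4-week-old p53-null C57Bl/6 mice, short-term culture; dexamethasone 0.5 mM, 24 h, with compound at 10 mM as printed; viability by trypan blue (0.1%) or annexin/PI FACScan; means ± s.d., n = 3.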

Fibroblast = assay: Antiapoptotic activity against TNF-alpha induced apoptosis in mouse fibroblast assessed as cell survival at 0.1 uM to 10 uM by methylene blue assay in presence of 0.5 ug/ml cycloheximidine after 24 hrs; type: functional, cell-based
[11] = biological target: Cellular tumor antigen p53 (Homo sapiens) (UniProt P04637); assay: Inhibition of p53-mediated apoptosis in human WI38 cells assessed as cell survival at 10 uM after 24 hrs by methylene blue assay; type: cell-based; conditions: WI-38
[12] = biological target: Cellular tumor antigen p53 (Homo sapiens) (UniProt P04637); assay: Inhibition of p53-dependent transcription of bax in doxorubicin-induced human U2OS cells; type: cell-based
Procedure, shortened: (§4)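 Northern analysis of U2OS cells, p53 wild-type and shRNA p53-knockdown. Induction by UV 8.5 J m–2 or Dox […]. RNA isolated 18 h after treatment; 10 µg hybridised with 32P-labelled full-length cDNA probes for Bax, Noxa or Puma. 18S rRNA used as loading control.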

[13] = biological target: Cellular tumor antigen p53 (Homo sapiens) (UniProt P04637); assay: Inhibition of p53-mediated transactivation of promoter hDM2 in human H1299 cells at 10 uM after 48 hrs by lacZ reporter assay; type: cell-based
[14] = biological target: Cellular tumor antigen p53 (Homo sapiens) (UniProt P04637); assay: Inhibition of p53-mediated transactivation of promoter cyclin G in human H1299 cells at 10 uM after 48 hrs by luciferase reporter assay; type: cell-based
[15] = biological target: Cellular tumor antigen p53 (Homo sapiens) (UniProt P04637); assay: Inhibition of p53 in human ConA cells assessed as effect on cell cycle distribution at 10 uM after 24 hrs; type: cell-based
Procedure, shortened: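 ConA cells given 10 µM test agent, with or without 10 Gy gamma irradiation. Cell-cycle distribution measured 24 h later.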

[16] = biological target: Cellular tumor antigen p53 (Mus musculus) (UniProt P02340); assay: Inhibition of p53-dependent transcription of puma in gamma-stimulated mouse thymocyte
[17] = biological target: Cellular tumor antigen p53 (Mus musculus) (UniProt P02340); assay: Inhibition of p53-mediated apoptosis in mouse fibroblast assessed as cell survival at 10 uM after 24 hrs by methylene blue assay
[18] = biological target: Cellular tumor antigen p53 (Homo sapiens) (UniProt P04637); assay: Inhibition of p53-dependent transcription of bax in UV-stimulated human […] cells; type: cell-based; procedure, shortened: as §2
[19] = biological target: Cellular tumor antigen p53 (Homo sapiens) (UniProt P04637); assay: Binding affinity to p53 assessed as reduction in mitochondrial-bound p53 level at 25 uM
Procedure, shortened: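 Cell-free reconstitution: freshly isolated HeLa or Saos-2 mitochondria (40 mg as printed) incubated 1 h at 37 °C with purified baculoviral human wild-type p53 (60 ng) plus compound in MS buffer with CaCl2; mitochondria pelleted, washed three times, p53 cosedimentation by western blot, mt-Hsp75 loading control.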

[20] = biological target: Cellular tumor antigen p53 (Homo sapiens) (UniProt P04637); assay: Inhibition of p53-dependent transcription of puma in human U2OS cells; type: cell-based; procedure, shortened: as §4
Mus musculus [21] = assay: Protection against 9 Gy gamma radiation-induced death in mouse assessed as increase in survival at 40 mg/kg, ip; type: functional; conditions: route intraperitoneal; procedure, shortened: as §3
U2OS [22] = assay: Induction of Noxa gene expression in human U2OS cells; type: functional, cell-based; procedure, shortened: as §1
HEK-293T = assay: Antiapoptotic activity against Bax gene-induced apoptosis in human 293T cells transfected with pTZV3-CMV-Bax at 10 uM after 24 hrs; type: functional, cell-based
Procedure, shortened: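 Bax delivered by transient transfection of 293T and HT1080 cells with CMV-Bax construct (Lipofectamine Plus); compound at 10 mM as printed; apoptosis scored 24 h after transfection by annexin/PI staining on FACScan.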

[23] = biological target: Cellular tumor antigen p53 (Mus musculus) (UniProt P02340); assay: Binding affinity to p53 in gamma irradiated mouse thymocyte assessed as cytosolic Bcl-2 concentration at 10 uM after 2 hrs
[24] = biological target: Cellular tumor antigen p53 (Mus musculus) (UniProt P02340); assay: Binding affinity to p53 in gamma irradiated mouse thymocyte assessed as cytosolic p21 concentration at 10 uM after 2 hrs
U2OS [25] = assay: Induction of Noxa gene expression in doxorubicin-induced human U2OS cells; type: functional, cell-based; procedure, shortened: as §1
Thymocyte [26] = assay: Induction of p21 mRNA expression in mouse thymocytes

Chain of Cellular tumor antigen p53 (Homo sapiens) (P04637 whole entry, looked up): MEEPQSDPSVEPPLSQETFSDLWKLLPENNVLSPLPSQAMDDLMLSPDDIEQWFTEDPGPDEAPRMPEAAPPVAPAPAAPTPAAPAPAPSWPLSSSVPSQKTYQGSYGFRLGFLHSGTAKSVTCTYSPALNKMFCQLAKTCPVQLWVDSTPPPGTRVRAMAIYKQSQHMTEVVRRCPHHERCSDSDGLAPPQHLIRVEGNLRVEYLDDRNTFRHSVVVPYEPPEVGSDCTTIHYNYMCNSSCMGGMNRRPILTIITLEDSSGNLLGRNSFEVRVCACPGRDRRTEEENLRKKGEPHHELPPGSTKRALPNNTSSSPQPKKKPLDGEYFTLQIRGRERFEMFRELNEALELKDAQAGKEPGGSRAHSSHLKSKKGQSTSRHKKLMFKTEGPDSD
Chain of Cellular tumor antigen p53 (Mus musculus) (P02340 whole entry): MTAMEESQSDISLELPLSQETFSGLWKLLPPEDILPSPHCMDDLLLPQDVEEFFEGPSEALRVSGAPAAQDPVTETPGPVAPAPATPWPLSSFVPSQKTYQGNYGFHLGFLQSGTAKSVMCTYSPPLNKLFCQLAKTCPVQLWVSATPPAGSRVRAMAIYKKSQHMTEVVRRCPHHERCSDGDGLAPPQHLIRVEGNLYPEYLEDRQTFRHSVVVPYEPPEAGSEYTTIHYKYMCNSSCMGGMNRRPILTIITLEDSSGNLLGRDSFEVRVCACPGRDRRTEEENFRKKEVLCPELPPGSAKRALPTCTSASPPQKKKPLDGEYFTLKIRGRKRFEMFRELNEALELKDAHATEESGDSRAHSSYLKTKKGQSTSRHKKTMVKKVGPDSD

**Q.** What does the source list for `NS(=O)(=O)C#Cc1ccccc1`?
**A.** Activity (HeLa): inactive; inhibition [1]: Active; Activity (MCF7 [2]): inactive; Activity [3]: inactive; Activity (WI-38): inactive; inhibition (H1299): inactive; inhibition [4]: inactive; Activity (NCI-H1299): inactive; inhibition [5]: inactive; Activity (Mus musculus [6]): 70%; Activity (MCF7 [7]): inactive; Activity (MCF7 [8]): inactive; Activity (Thymocyte [9]): inactive; Activity (Thymocyte [10]): inactive; Activity (Fibroblast): inactive; inhibition [11]: Active; inhibition [12]: inactive; inhibition [13]: inactive; inhibition [14]: inactive; inhibition [15]: inactive; inhibition [16]: inactive; inhibition [17]: Active; inhibition [18]: inactive; Activity [19]: Active; inhibition [20]: inactive; Activity (Mus musculus [21]): 50%; Activity (U2OS [22]): inactive; Activity (HEK-293T): inactive; Activity [23]: inactive; Activity [24]: inactive; Activity (U2OS [25]): inactive; Activity (Thymocyte [26]): inactive
